Assay results reported in ChEMBL document CHEMBL1140150, “Identification of a nonbasic, nitrile-containing cathepsin K inhibitor (MK-1256) that is efficacious in a monkey model of osteoporosis” (J Med Chem, 2008).

Tests used:
[1] = Inhibition of humanized rabbit cathepsin K Tyr61Asp and Val157Leu mutant; parameters: species or system Homo sapiens
[2] = Selectivity for rabbit cathepsin K over human cathepsin S
Method in brief: (§1)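 Counterscreens used human Cat B and Cat S. Selectivity is expressed against humanized rabbit Cat K.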

[3] = Selectivity for rabbit cathepsin K over human cathepsin B; method in brief: as §1
[4] = molecular target: T1, Cathepsin K (Oryctolagus cuniculus, UniProt P43236); experiment: Inhibition of rabbit cathepsin K
T1 sequence (P43236 whole entry): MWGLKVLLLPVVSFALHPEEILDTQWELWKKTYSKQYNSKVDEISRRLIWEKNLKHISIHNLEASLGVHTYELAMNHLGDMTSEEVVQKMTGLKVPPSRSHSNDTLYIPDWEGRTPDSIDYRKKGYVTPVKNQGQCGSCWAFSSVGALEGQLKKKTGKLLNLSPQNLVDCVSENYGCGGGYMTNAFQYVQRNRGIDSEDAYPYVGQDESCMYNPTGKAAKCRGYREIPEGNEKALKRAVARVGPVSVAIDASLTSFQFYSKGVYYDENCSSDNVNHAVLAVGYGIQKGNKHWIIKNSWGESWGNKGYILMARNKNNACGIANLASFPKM

[5] = Bone resorption shift, ratio of IC50 for inhibition of bone resorption in rabbit bone to IC50 for rabbit cathepsin K; assay type: functional, Oryctolagus cuniculus
Method in brief: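 Bone resorption shift is the rabbit bone resorption IC50 divided by the rabbit Cat K IC50.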

[6] = Inhibition of bone resorption in rabbit bone; assay type: functional, tissue-based, Oryctolagus cuniculus, Bone element
[7] = Protein binding in human plasma by ultracentrifugation; assay type: ADME, cell-free; details: read-out: PPB (converted)
[8] = Protein binding in rat plasma by ultracentrifugation; assay type: ADME, cell-free; details: read-out: PPB (converted)
[9] = Protein binding in rabbit plasma by ultracentrifugation; assay type: ADME, cell-free, Oryctolagus cuniculus; details: read-out: PPB (converted)
[10] = Selectivity for rabbit cathepsin K over human cathepsin H
[11] = Clearance in dog at 5 mL/kg, po; assay type: ADME, organism-based, Canis lupus familiaris; details: in vivo
Method in brief: (§2)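 Oral suspensions were given to overnight-fasted animals in the morning, at 10 mL/kg in rats, 5 mL/kg in dogs and 1 mL/kg in monkeys. Intravenous dosing was 1 mL/kg in all species. Plasma was sampled at intervals and analyzed by LC-MS after protein precipitation with 1.5 volumes acetonitrile and centrifugation.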

[12] = Oral bioavailability in dog at 5 mL/kg; assay type: ADME, organism-based, Canis lupus familiaris; details: in vivo; method in brief: as §2
[13] = Half life in rat at 10 mL/kg, po; assay type: ADME, organism-based; details: in vivo; method in brief: as §2
[14] = test system: Canis familiaris; experiment: Volume of distribution in dog at 5 mL/kg, po; assay type: ADME, organism-based, Canis lupus familiaris; details: in vivo; method in brief: as §2
[15] = Half life in dog at 5 mL/kg, po; assay type: ADME, organism-based, Canis lupus familiaris; details: in vivo; method in brief: as §2
[16] = Oral bioavailability in rat at 10 mL/kg; assay type: ADME, organism-based; details: in vivo; method in brief: as §2
[17] = Clearance in rat at 10 mL/kg, po; assay type: ADME, organism-based; details: in vivo; method in brief: as §2
[18] = Selectivity for rabbit cathepsin K over human cathepsin Z
[19] = Selectivity for rabbit cathepsin K over human cathepsin C
[20] = Selectivity for rabbit cathepsin K over human cathepsin F
[21] = Selectivity for rabbit cathepsin K over human cathepsin V
[22] = test system: Rattus norvegicus; experiment: Volume of distribution in rat at 10 mL/kg, po; assay type: ADME, organism-based; details: in vivo; method in brief: as §2
[23] = test system: Rhesus monkey; experiment: Inhibition of bone resorption in ovariectomized monkey model of osteoporosis assessed as reduction of urinary-N-telopeptide fragment level at 1 mg/kg, po qd for 1 week; assay type: functional, Macaca mulatta, Urine; parameters: scale not given: the % may be the effect or the level left
Method in brief: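 Adult ovariectomized rhesus monkeys given drug or vehicle orally once daily at 1 mpk for 1 week. Bone resorption was followed by urinary N-telopeptide (NTx) normalized to creatinine (nM/mM), and the value is the mean reduction versus vehicle-treated animals.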

[24] = organism: Homo sapiens; experiment: Inhibition of humanized rabbit cathepsin K Tyr61Asp and Val157Leu mutant in presence of 0.2 uM citrate buffer at 0.12 uM
Method in brief: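 Reversibility test: a 1:1 mixture of humanized rabbit Cat K and inhibitor (0.12 µM) was preincubated 15 min, then diluted 500-fold into substrate-containing buffer (0.2 µM citrate). Recovery of enzyme activity was followed over time against a control incubation, giving a recovery half-time.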

[25] = Oral bioavailability in rhesus monkey at 1 mL/kg; assay type: ADME, organism-based, Macaca mulatta; details: in vivo; method in brief: as §2
[26] = Metabolic stability in po dosed rat bile assessed as drug recovery after 96 hrs; assay type: ADME, organism-based; details: read-out: Stability
Method in brief: (§3)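 Radiolabeled compound was given orally to bile-cannulated rats. Radioactivity was recovered from bile, urine and feces over 96 h and expressed as percent of dosed radioactivity.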

[27] = Metabolic stability in po dosed rat feces assessed as drug recovery after 96 hrs; assay type: ADME, organism-based; details: faeces, read-out: Stability; method in brief: as §3
[28] = Metabolic stability in po dosed rat urine assessed as drug recovery after 96 hrs; assay type: ADME, organism-based; details: read-out: Stability; method in brief: as §3
[29] = Inhibition of bone resorption in rhesus monkey bone; assay type: functional, tissue-based, Macaca mulatta, Bone element
[30] = test system: Rattus norvegicus; experiment: Metabolic stability in po dosed rat assessed as (1R,2R)-5,5-dichloro-N-(1-cyanocyclopropyl)-2-(4-(4-(methylsulfonyl)phenyl)-1H-pyrazol-3-yl)cyclohexanecarboxamide level after 96 hrs; assay type: ADME, organism-based; details: in vivo
[31] = Cmax in ovariectomized monkey model of osteoporosis at 1 mg/kg, po qd for 1 week; assay type: ADME, organism-based, Macaca mulatta; parameters: dose 1 mg/kg, route oral; details: female, rhesus monkey, in vivo
Method in brief: (§4)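 Adult ovariectomized rhesus monkeys dosed orally once daily at 1 mpk for 1 week, dosing volume 1 mL/kg, fasted overnight before morning dosing. Plasma drug levels were taken on the final day of dosing and analyzed by LC-MS after protein precipitation with 1.5 volumes acetonitrile and centrifugation.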

[32] = Clearance in rhesus monkey at 1 mL/kg, po; assay type: ADME, organism-based, Macaca mulatta; details: in vivo; method in brief: as §2
[33] = test system: Rhesus monkey; experiment: Inhibition of bone resorption in ovariectomized monkey model of osteoporosis assessed as reduction of urinary-N-telopeptide fragment level at 1 mg/kg administered once daily; parameters: scale not given: the % may be the effect or the level left
[34] = AUC in ovariectomized monkey model of osteoporosis at 1 mg/kg, po qd for 1 week; assay type: ADME, organism-based, Macaca mulatta; parameters: dose 1 mg/kg, route oral; details: female, rhesus monkey, in vivo; method in brief: as §4
[35] = test system: Rhesus monkey; experiment: Volume of distribution in rhesus monkey at 1 mL/kg, po; assay type: ADME, organism-based, Macaca mulatta; details: in vivo; method in brief: as §2
[36] = Drug level in ovariectomized monkey model of osteoporosis at 1 mg/kg, po qd for 1 week measured after 24 hrs of last dose; assay type: ADME, organism-based, Macaca mulatta; parameters: dose 1 mg/kg, route oral; details: female, rhesus monkey, in vivo, read-out: Drug uptake; method in brief: as §4
[37] = Metabolic stability in po dosed rat assessed as drug recovery after 96 hrs; assay type: ADME, organism-based; details: in vivo; method in brief: as §3
[38] = Half life in rhesus monkey at 1 mL/kg, po; assay type: ADME, organism-based, Macaca mulatta; details: in vivo; method in brief: as §2
[39] = Tmax in ovariectomized monkey model of osteoporosis at 1 mg/kg, po qd for 1 week; assay type: ADME, organism-based, Macaca mulatta; parameters: dose 1 mg/kg, route oral; details: female, rhesus monkey, in vivo; method in brief: as §4

## Cn1cc(-c2ccc(S(C)(=O)=O)cc2)c([C@@H]2CCC(F)(F)C[C@H]2C(=O)NC2(C#N)CC2)n1
[1]
  IC50: 0.81 nM
[2]
  Selectivity ratio: 1200
[3]
  Selectivity ratio: 4400
[4]
  IC50: 4.5 nM
[5]
  Ratio IC50: 8
[6]
  IC50: 35 nM

## CSc1ccc(-c2ccccc2[C@@H]2CCC(F)(F)C[C@H]2C(=O)NCC#N)cc1
[7]
  fraction unbound: 0.15
[1]
  IC50: 0.28 nM
[2]
  Selectivity ratio: 940
[8]
  fraction unbound: 0.15
[3]
  Selectivity ratio: > 36000
[5]
  Ratio IC50: 53
[6]
  IC50: 16 nM
[9]
  fraction unbound: 0.15

## CS(=O)(=O)c1ccc(-c2cn(CC(F)(F)F)nc2[C@@H]2CCC(F)(F)C[C@H]2C(=O)NC2(C#N)CC2)cc1
[10]
  Selectivity ratio: > 140000
[11]
  CL/F: 1.8 mL/min/kg
[12]
  bioavailability: 31%
[13]
  half-life: 4.4 h
[14]
  Vdss: 1.2 L/kg
[15]
  half-life: 7.8 h
[16]
  bioavailability: 25%
[17]
  CL/F: 14 mL/min/kg
[18]
  Selectivity ratio: 1700
[1]
  IC50: 0.69 nM
[2]
  Selectivity ratio: 7100
[19]
  Selectivity ratio: 6000
[20]
  Selectivity ratio: 110
[3]
  Selectivity ratio: > 14000
[4]
  IC50: 9.3 nM
[5]
  Ratio IC50: 6
[21]
  Selectivity ratio: 1100
[6]
  IC50: 51 nM
[22]
  Vdss: 3.2 L/kg

## CS(=O)(=O)c1ccc(-c2c[nH]nc2[C@@H]2CCC(F)(F)C[C@H]2C(=O)NC2(C#N)CC2)cc1
[1]
  IC50: 1.8 nM
[2]
  Selectivity ratio: 2300
[3]
  Selectivity ratio: 2900
[4]
  IC50: 18.6 nM
[5]
  Ratio IC50: 7
[6]
  IC50: 120 nM

## CSc1ccc(-c2cn(C)nc2[C@@H]2CCC(F)(F)C[C@H]2C(=O)NCC#N)cc1 (racemic)
[1]
  IC50: 0.37 nM
[2]
  Selectivity ratio: 490
[3]
  Selectivity ratio: 9500
[4]
  IC50: 0.41 nM
[5]
  Ratio IC50: 100
[6]
  IC50: 41 nM

## CS(=O)(=O)c1ccc(-c2cn(CC(F)(F)F)nc2[C@@H]2CCC(Cl)(Cl)C[C@H]2C(=O)NC2(C#N)CC2)cc1
[10]
  Selectivity ratio: > 140000
[23]
  Activity: 72%
[11]
  CL/F: 1.4 mL/min/kg
[12]
  bioavailability: 60%
[13]
  half-life: 4.4 h
[14]
  Vdss: 2.1 L/kg
[24]
  inhibition: > 99%
[15]
  half-life: 34 h
[25]
  bioavailability: 104%
[26]
  dose excreted at 96 h: 16%
[27]
  dose excreted at 96 h: 58%
[28]
  dose excreted at 96 h: 18%
[16]
  bioavailability: 105%
[29]
  IC50: 2 nM
[17]
  CL/F: 7.8 mL/min/kg
[18]
  Selectivity ratio: 1700
[30]
  Activity: 0.1%
[1]
  IC50: 0.62 nM
[2]
  Selectivity ratio: 4300
[19]
  Selectivity ratio: 6000
[31]
  Cmax: 400 nM
[32]
  CL/F: 5 mL/min/kg
[33]
  Activity: 76%
[20]
  Selectivity ratio: 110
[34]
  AUC at 168 h: 4.2 µM·h
[3]
  Selectivity ratio: > 16000
[4]
  IC50: 6.1 nM
[5]
  Ratio IC50: 8
[21]
  Selectivity ratio: 1100
[35]
  Vdss: 3.4 L/kg
[6]
  IC50: 50 nM
[36]
  concentration at 24 h: 80 nM
[22]
  Vdss: 2.8 L/kg
[37]
  dose excreted at 96 h: 92%
[38]
  half-life: 13 h
[39]
  Tmax: 4 h
